# Source: PubChem
# The list is not random: actives were taken first. Their share in the collection is about 1.8%.
# M4 ag: human M4 muscarinic receptor agonists, primary screen, CHO-K1 cells, Fluo-8 calcium fluorescence. CHO-K1 hM4/Gqi5; vehicle 0%, full acetylcholine response 100%. Muscarinic acetylcholine receptor M4 (Homo sapiens), P08173. hit rate 0.14% among 360,000. activation, % at 3 µM;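 active = activation above the run mean over all test wells plus 3 SD, cut at about 32% in these data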;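 also: peak over basal fluorescence ratio per well then scaled between controls; 0% = DMSO wells and 100% = acetylcholine at EC100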
# Target sequence (P08173 whole entry, looked up): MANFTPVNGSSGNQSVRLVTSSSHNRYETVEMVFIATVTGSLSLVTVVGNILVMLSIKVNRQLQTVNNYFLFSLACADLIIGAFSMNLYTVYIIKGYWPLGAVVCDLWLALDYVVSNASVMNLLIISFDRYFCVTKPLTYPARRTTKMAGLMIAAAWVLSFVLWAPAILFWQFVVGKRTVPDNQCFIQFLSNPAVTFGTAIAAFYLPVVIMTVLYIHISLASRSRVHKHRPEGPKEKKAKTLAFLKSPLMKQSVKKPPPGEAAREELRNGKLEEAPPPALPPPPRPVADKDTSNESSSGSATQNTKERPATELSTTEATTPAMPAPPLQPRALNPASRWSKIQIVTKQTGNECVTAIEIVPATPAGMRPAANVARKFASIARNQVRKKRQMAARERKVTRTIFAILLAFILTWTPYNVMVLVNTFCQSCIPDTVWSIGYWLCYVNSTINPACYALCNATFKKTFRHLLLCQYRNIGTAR
# CHRM4 antagonist: human M4 muscarinic receptor antagonists, primary screen, CHO cells, Fluo-8 calcium fluorescence; Muscarinic acetylcholine receptor M4 (Homo sapiens), P08173; CHO-hM4 cells, ACh EC80; inhibition, % at 3 µM; hit rate 0.73% among 360,000;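 active = inhibition above its plate's cutoff, the mean inhibition of sample wells plus 3 SD, cut at about 27% in these data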;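 also: 0% = acetylcholine EC80 with DMSO and 100% = DMSO without agonist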
# CHRM5 antagonist: human M5 muscarinic receptor antagonists, primary screen, CHO cells, Fluo-8 calcium fluorescence. CHO-hM5 cells, ACh EC80. hit rate 0.59% among 360,000. inhibition, % at 3 µM. Muscarinic acetylcholine receptor M5 (Homo sapiens), P08912. AID 624040, 2012;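 active = inhibition above a per-plate cutoff, the mean of that plate's test compounds plus 3 SD, cut at about 27% in these data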;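 also: 0% = acetylcholine EC80 with DMSO and 100% = DMSO without agonist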
# M5 ag: human M5 muscarinic receptor agonists, primary screen, CHO-K1 cells, Fluo-8 calcium fluorescence; Muscarinic acetylcholine receptor M5 (Homo sapiens), P08912; AID 624037, 2012; hit rate 0.19% among 360,000; CHO-K1 hM5 cells; 0% DMSO wells, 100% maximal acetylcholine response; activation, % at 3 µM;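 active = activation above the run's mean over test compounds plus 3 SD, cut at about 23% in these data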;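 also: signal is peak over basal fluorescence ratio across the kinetic read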
# M5 PAM: human M5 muscarinic receptor positive allosteric modulators, primary screen, CHO-K1 cells, Fluo-8 calcium fluorescence. CHO-K1 hM5, ACh EC20 PAM; 0% = ACh EC20, 100% = ACh EC100. activation, % at 3 µM. Muscarinic acetylcholine receptor M5 (Homo sapiens), P08912. hit rate 0.3% among 360,000;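 active = activation above the run cutoff, the mean activation of all test compounds plus 3 SD, cut at about 18% in these data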
#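 System – CHO-K1 hM5 cells · Compound – 3 µM, single dose · Incubation – compound preincubation 140 s before EC20 acetylcholine addition · Technique – Fluo-8 calcium fluorescence · Measure – Max/basal fluorescence ratio as % of EC20–EC100 ACh window · Benchmarks – low control EC20 acetylcholine (0%), high control EC100 acetylcholine (100%) · Replication – singlicate, one well per test compound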
# CHRM4 PAM: human M4 muscarinic receptor positive allosteric modulators, primary screen, CHO-K1 cells, Fluo-8 calcium fluorescence | activation, % at 3 µM | hit rate 0.4% among 360,000 | CHO-K1 hM4/Gqi5, ACh EC20; 0% = ACh EC20, 100% = maximal ACh;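 active = activation above its plate's cutoff, the mean activation of sample wells plus 3 SD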
# * = called active by the depositor; ! = not active in a repeat.
SMILES,M4 ag,CHRM4 antagonist,CHRM5 antagonist,M5 ag,M5 PAM,CHRM4 PAM
Cc1c(Br)c([N+](=O)[O-])nn1C(C)C(=O)N1CCc2ccccc2C1 (stereo unspecified),1,55*,21,-8,-13,-14
N#Cc1ccccc1OCCCN1CCC(C(O)(c2ccccc2)c2ccccc2)CC1,14,27*,11,-3,-20,-13
COCCC(=O)N1CCCC(CNS(=O)(=O)c2ccc(OC)cc2)C1 (stereo unspecified),1,-5,6,5,2,2
COc1ccccc1NC(=O)C(C)N1C(=O)c2ccccc2C1=O (stereo unspecified),2,-7,-5,2,13,2
CCOc1ccccc1N(CC(=O)NCC1CCCO1)C(=O)CCC(=O)Nc1ccccn1 (stereo unspecified),1,-1,42*,-2,1,12
CC(=O)NNC(=O)C(O)(c1ccccc1)c1ccccc1,0,4,-6,-1,1,-2
O=C(O)Cn1c(C(F)(F)F)nc2ccccc21,1,32*,0,3,2,20
Nc1[nH]n2c(=O)cc(-c3ccccc3)nc2c1N=Nc1ccccc1,0,14,11,-2,0,-1
CC(C)NC(=O)NC(=O)CSc1ccc(S(=O)(=O)N2CCOCC2)cn1,1,-9,3,-2,-4,21*
CC(C)C(=O)Nc1cc(=O)[nH]c2ncnn12,0,-11,-3,-2,1,19*
CC(OC(=O)c1cccc(S(=O)(=O)N2CCN(C)CC2)c1)C(=O)Nc1ccc(C(N)=O)cc1 (stereo unspecified),0,-4,3,3,-9,5
CCOc1ccc(N(CC(=O)N/N=C/c2ccc(OC(C)C)cc2)S(C)(=O)=O)cc1,0,-1,-7,-5,6,2
O=C(NCc1ccccc1)C(CCc1ccccc1)n1c(=O)c(-c2cc3ccccc3[nH]2)nc2ccccc21 (stereo unspecified),2,-4,5,3,2,4
CCC(=O)N1CCc2cc(S(=O)(=O)CCC(=O)N3CCN(c4ccc(Cl)cc4)CC3)ccc21,12,2,28*,2,-12,-6
CCc1ccccc1NC(=O)c1ccc(CN2CCC(Cc3ccccc3)CC2)cc1,6,36*,14,-4,-26,-21
CC1CCCC(C)N1CC(O)Cn1c2ccccc2c2ccccc21 (stereo unspecified),3,4,10,-18,-4,-7
CC1CCN(S(=O)(=O)c2ccc(NC(=O)Cn3nnc(-c4ccccc4F)n3)cc2)CC1,5,-3,31*,-3,-22,-3
O=[N+]([O-])c1ccc2c(c1)C(N1CCN(CCO)CC1)Cc1ccc(F)cc1S2 (stereo unspecified),14,17,1,-3,-8,-12
O=C(COc1ccc(Br)cc1F)NC1CC1,2,0,5,1,6,5
CCc1ccc(NC(=O)CSc2nc(=O)n(CCCN(C)C)c3c2CCC3)cc1,0,-9,31*,-6,-19,8
O=[N+]([O-])c1ccc(NC(=S)NCCc2ccccc2)cc1,11,11,27*,-1,-14,-19
COC(=O)CSc1nc(-c2cccs2)ccc1C#N,4,74*,3,-4,-8,-30
COc1ccc(CC(=O)Nc2cccc(S(=O)(=O)N3CCCCCC3)c2)cc1OC,14,11,32*,9,-19,-11
Cc1c(CC(=O)NCCCCCC(=O)O)c(=O)oc2c(C)c3oc4c(c3cc12)CCCC4,1,-4,-3,-4,4,14*
N#Cc1c(Cl)nsc1NN,20,23,31*,10,-20,-17
SMILES,M4 ag,CHRM4 antagonist,CHRM5 antagonist,M5 ag,M5 PAM,CHRM4 PAM
COc1ccccc1CCNC(=O)CCn1c(=O)c2cccn2c2ccc(F)cc21,8,-5,6,-1,-5,-9
CC(=O)Nc1ccc(OCC(=O)c2cc(C)ccc2C)cc1,0,2,-1,2,5,19*
Cc1nc2ccccc2cc1OCc1ccccc1,6,6,24,2,-14,-10
COCCNc1nc(NCc2ccc(C(C)C)cc2)c2sccc2n1,10,4,16,2,-8,-4
CN1/C(=C\P(=O)(N(C)C)N(C)C)C(C)(C)c2ccccc21,8,20,34*,5,-9,-2
C[C@@H]1CC=C[C@H]2[C@H]1C(=O)N(Cc1ccccc1)[C@H]2c1ccc2ccccc2c1,0,-2,5,4,1,-4
CS(=O)(=O)c1cc([N+](=O)[O-])c(Sc2nc3ccccc3[nH]2)c([N+](=O)[O-])c1,3,38*,13,0,7,-1
Cc1ccc2c(c1)C(=O)N1[C@H]3c4cc(C)ccc4OC[C@@H]3[C@H](c3ccccc3)[C@]1(C)C(=O)N2,1,29*,10,-4,-18,-15
COc1ccc(S(=O)(=O)N2CCCCC2)cc1NS(=O)(=O)c1ccccc1,2,-7,-12,7,17,7
CCOC(=O)C1CCCN(C(=S)Nc2ccc(F)cc2)C1 (stereo unspecified),7,-3,-3,23,-12,2
CC1(C(=O)NS(=O)(=O)Cc2ccccc2C(F)(F)F)CCN1C(=O)C/C=C/c1ccccc1 (stereo unspecified),0,1,-3,0,5,0
CCOC(=O)c1c(C)nc2sc3c(=O)n(-c4ccc(C)cc4)cnc3c2c1-c1ccc(OC)cc1,0,4,4,2,-6,-3
CN1CCN(CCCNC(=O)CCC(=O)N2CCOc3ccccc32)CC1,1,-2,-1,1,-2,4
CCC(=O)c1ccc(OC(=O)c2ccc(Br)o2)cc1,33*,1,0,36*,-7,-10
CC(=O)OC[C@]12CC[C@H]3[C@@](C)(CC[C@H]4C(C)(C)CCC[C@]34C)[C@@H]1CC(C1=CC(=O)OC1O)O2 (stereo partly specified),2,88*,13,1,-2,-13
COC(=O)c1cn(Cc2ccccc2C)nn1,2,-7,-8,-2,7,22*
O=C(NCc1ccco1)C1C(=O)Nc2ccccc2C(=O)N1C1CCCCC1 (stereo unspecified),2,4,5,1,0,3
